Results: ChEMBL document CHEMBL1123333, “Synthesis and antiviral activity of certain nucleoside 5'-phosphonoformate derivatives” (1986)

Assays:
[1] = test system: Vero; experiment: Virus rating against Herpes simplex virus type 1 of strain KOS; type: functional, Chlorocebus sabaeus
Procedure, shortened: (§1)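 Virus-infected confluent Vero cells treated with compound in seven 0.5-log steps (final 5.0–5000 μM) after 30-min adsorption at 37 °C, duplicate wells per concentration. CPE scored microscopically 0 (normal) to 4 (complete destruction) after 72 h at 37 °C, 5% CO2.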

[2] = test system: Vero; experiment: Virus rating against vaccinia; type: functional, Chlorocebus sabaeus; procedure, shortened: as §1
[3] = test system: Vero; experiment: Compound was tested for antiviral activity against para 3; type: functional; settings: Chlorocebus sabaeus, read-out: ED50 (the source's name)
[4] = test system: Vero; experiment: Virus rating against Herpes simplex virus type 1 of strainHF; type: functional, Chlorocebus sabaeus; procedure, shortened: as §1
[5] = test system: Vero; experiment: Virus rating against para 3; type: functional, Chlorocebus sabaeus; procedure, shortened: as §1
[6] = test system: Vero; experiment: Virus rating against Herpes simplex virus type 2 of strain 333; type: functional, Chlorocebus sabaeus; procedure, shortened: as §1
[7] = test system: Vero; experiment: Virus rating against Herpes simplex virus type 2 of strain MS; type: functional, Chlorocebus sabaeus; procedure, shortened: as §1
[8] = test system: Vero; experiment: Compound was tested for antiviral activity against vaccinia; type: functional; settings: Chlorocebus sabaeus, read-out: ED50 (the source's name)
[9] = test system: Vero; experiment: Virus rating against measles virus; type: functional, Chlorocebus sabaeus; procedure, shortened: as §1
[10] = test system: Vero; experiment: Compound was tested for antiviral activity against measles virus; type: functional; settings: Chlorocebus sabaeus, read-out: ED50 (the source's name)
[11] = test system: Vero; experiment: Compound was tested for antiviral activity against Herpes simplex virus type 1 (HF); type: functional; settings: Chlorocebus sabaeus, read-out: ED50 (the source's name)
[12] = test system: Vero; experiment: Compound was tested for antiviral activity against Herpes simplex virus type 2 (MS); type: functional; settings: Chlorocebus sabaeus, read-out: ED50 (the source's name)
[13] = test system: Vero; experiment: Maximum tolerated concentration (MTC), the lowest concentration that produced microscopically evident toxicity to confluent vero cells; type: functional, Chlorocebus sabaeus
Procedure, shortened: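 Uninfected confluent Vero monolayers in DMEM with 10% newborn bovine serum, single well per concentration, exposed to compound at final 5.0–5000 μM (0.5-log steps) for 72 h at 37 °C, 5% CO2. Cytotoxicity was any microscopic change in morphology or monolayer density from lysis, rounding or detachment. MTC = lowest concentration showing such change.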

[14] = test system: Vero; experiment: Compound was tested for antiviral activity against Herpes simplex virus type 1(KOS); type: functional; settings: Chlorocebus sabaeus, read-out: ED50 (the source's name)
[15] = test system: Vero; experiment: Compound was tested for antiviral activity against Herpes simplex virus type 2 of strain 333; type: functional; settings: Chlorocebus sabaeus, read-out: ED50 (the source's name)
[16] = test system: Vero; experiment: Virus rating against Herpes simplex virus type 1 of strain HF; type: functional, Chlorocebus sabaeus; procedure, shortened: as §1

SMILES	VR [1]	VR [2]	EC50 [3]	VR [4]	VR [5]	VR [6]	VR [7]	EC50 [8]	VR [9]	EC50 [10]	EC50 [11]	EC50 [12]	MTC [13]	EC50 [14]	EC50 [15]	VR [16]
Nc1ncnc2c1ncn2C1O[C@H](COP(=O)(O)C(=O)O)[C@@H](O)[C@H]1O (stereo partly specified)	0	0.65	> 5000 µM	0.18	0	0.7	1.15	740 µM	0.38	3000 µM	> 5000 µM	360 µM	>5000 µM	> 5000 µM	1600 µM	–
Nc1ncnc2c1ncn2[C@H]1C[C@H](O)[C@@H](COP(=O)(O)C(=O)O)O1	0.65	0	–	1.08	–	1.77	1.85	> 5000 µM	0.7	900 µM	730 µM	40 µM	>5000 µM	1800 µM	54 µM	–
NC(=O)P(=O)(O)OC[C@H]1OC(n2cnc3c(N)ncnc32)[C@H](O)[C@@H]1O (stereo partly specified)	0	0	> 5000 µM	0.28	0.1	1.24	1	> 5000 µM	0.45	2800 µM	> 5000 µM	830 µM	>5000 µM	> 5000 µM	440 µM	–
O=C([O-])P(=O)([O-])[O-].[Na+].[Na+].[Na+] [FOSCARNET SODIUM]	1.37	0.1	5000 µM	1.3	0.4	2.08	1.74	> 5000 µM	0	> 5000 µM	230 µM	89 µM	>5000 µM	170 µM	20 µM	–
Nc1nc(O)c2ncn([C@H]3C[C@H](O)[C@@H](COP(=O)(O)C(=O)O)O3)c2n1	0.1	0	–	0.22	0.25	1.26	1.18	> 5000 µM	0.1	> 5000 µM	> 5000 µM	350 µM	5000 µM	> 5000 µM	230 µM	–
NC(=O)P(=O)(O)OC[C@H]1OC(n2cnc3c(O)nc(N)nc32)[C@H](O)[C@@H]1O (stereo partly specified)	0	0	> 5000 µM	0	0.1	1.16	0.91	> 5000 µM	0.7	900 µM	> 5000 µM	970 µM	>5000 µM	> 5000 µM	300 µM	–
CCOC(=O)P(=O)(O)OC[C@H]1OC(n2cnc3c(O)nc(N)nc32)[C@H](O)[C@@H]1O (stereo partly specified)	0	0	> 5000 µM	–	0.1	1.02	0.9	> 5000 µM	0.68	500 µM	> 5000 µM	820 µM	>5000 µM	> 5000 µM	600 µM	0.22
Nc1nc(O)c2ncn(C3O[C@H](COP(=O)(O)C(=O)O)[C@@H](O)[C@H]3O)c2n1 (stereo partly specified)	0	0	> 5000 µM	0.2	0.1	0.22	0.18	> 5000 µM	0.62	330 µM	> 5000 µM	> 5000 µM	>5000 µM	> 5000 µM	> 5000 µM	–
CCOC(=O)P(=O)(O)OC[C@H]1OC(n2cnc3c(N)ncnc32)[C@H](O)[C@@H]1O (stereo partly specified)	0	0.23	> 5000 µM	0.3	0	0.72	1.12	> 5000 µM	–	> 5000 µM	> 5000 µM	820 µM	>5000 µM	> 5000 µM	1000 µM	–
